Assay results: ChEMBL document CHEMBL5058577, “EUbOPEN Chemogenomics Library 2 (Multiplex)” (2022)

Tested on: HEK-293T
Assay: Multiplex assay against HEK293T
Type: toxicity, cell-based
Settings: human
Outline: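 On a CQ1 microscope at 37°C and 5% CO2, live cells were imaged after compound addition. They had been stained at seeding with Hoechst33342, BioTracker Green Microtubule Cytoskeleton Dye, MitoTracker Red and Annexin V Alexa Fluor 680. CellPathfinder machine-learning gating assigned cells to Hoechst high-intensity objects or normal cells, normal cells to healthy, pyknosed or fragmented nuclei, and pyknosed cells to mitotic or apoptotic. Tubulin, mitochondrial-mass and membrane-permeability phenotypes are per cents of healthy-nucleus cells.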

[1] = 12 h, 1 µM, compound concentration 1 uM, replicate 1
[2] = 12 h, 1 µM, compound concentration 1 uM, replicate 2
[3] = 12 h, 10 µM, compound concentration 10 uM, replicate 1
[4] = 12 h, 10 µM, compound concentration 10 uM, replicate 2
[5] = 24 h, 1 µM, compound concentration 1 uM, replicate 1
[6] = 24 h, 1 µM, compound concentration 1 uM, replicate 2
[7] = 24 h, 10 µM, compound concentration 10 uM, replicate 1
[8] = 24 h, 10 µM, compound concentration 10 uM, replicate 2
[9] = 48 h, 1 µM, compound concentration 1 uM, replicate 1
[10] = 48 h, 1 µM, compound concentration 1 uM, replicate 2
[11] = 48 h, 10 µM, compound concentration 10 uM, replicate 1
[12] = 48 h, 10 µM, compound concentration 10 uM, replicate 2

CCCOc1ccc2[nH]cc(C3=CCNCC3)c2n1.Cl
Population Apoptotic (%) [1]: 32% | Population Fragmented Nuclei (%) [1]: 5% | Population Healthy Nuclei (%) [1]: 81% | Population Hoechst High Intensity Objects (%) [1]: 5% | Population Membrane Permeable-Phenotype (%) [1]: 0% | Population Mitochondria Different-Phenotype (%) [1]: 41% | Population Mitotic Cells (%) [1]: 68% | Population Normal (%) [1]: 94% | Population Pyknosed Nuclei (%) [1]: 12% | Population Tubulin-Different-Phenotype (%) [1]: 39% | Total Cell Count [1]: 416 | Population Apoptotic (%) [2]: 44% | Population Fragmented Nuclei (%) [2]: 6% | Population Healthy Nuclei (%) [2]: 82% | Population Hoechst High Intensity Objects (%) [2]: 4% | Population Mitochondria Different-Phenotype (%) [2]: 52% | Population Mitotic Cells (%) [2]: 55% | Population Normal (%) [2]: 95% | Population Pyknosed Nuclei (%) [2]: 10% | Population Tubulin-Different-Phenotype (%) [2]: 21% | Total Cell Count [2]: 344 | Population Apoptotic (%) [3]: 43% | Population Fragmented Nuclei (%) [3]: 5% | Population Healthy Nuclei (%) [3]: 78% | Population Hoechst High Intensity Objects (%) [3]: 10% | Population Membrane Permeable-Phenotype (%) [3]: 0% | Population Mitochondria Different-Phenotype (%) [3]: 58% | Population Mitotic Cells (%) [3]: 56% | Population Normal (%) [3]: 89% | Population Pyknosed Nuclei (%) [3]: 15% | Population Tubulin-Different-Phenotype (%) [3]: 41% | Total Cell Count [3]: 446 | Population Apoptotic (%) [4]: 55% | Population Fragmented Nuclei (%) [4]: 6% | Population Healthy Nuclei (%) [4]: 82% | Population Hoechst High Intensity Objects (%) [4]: 4% | Population Mitochondria Different-Phenotype (%) [4]: 76% | Population Mitotic Cells (%) [4]: 44% | Population Normal (%) [4]: 95% | Population Pyknosed Nuclei (%) [4]: 11% | Total Cell Count [4]: 387 | Population Apoptotic (%) [5]: 28% | Population Fragmented Nuclei (%) [5]: 10% | Population Healthy Nuclei (%) [5]: 76% | Population Hoechst High Intensity Objects (%) [5]: 3% | Population Membrane Permeable-Phenotype (%) [5]: 0% | Population Mitochondria Different-Phenotype (%) [5]: 26% | Population Mitotic Cells (%) [5]: 71% | Population Normal (%) [5]: 96% | Population Pyknosed Nuclei (%) [5]: 12% | Population Tubulin-Different-Phenotype (%) [5]: 24% | Total Cell Count [5]: 558 | Population Apoptotic (%) [6]: 35% | Population Fragmented Nuclei (%) [6]: 9% | Population Healthy Nuclei (%) [6]: 80% | Population Hoechst High Intensity Objects (%) [6]: 2% | Population Membrane Permeable-Phenotype (%) [6]: 1% | Population Mitochondria Different-Phenotype (%) [6]: 29% | Population Mitotic Cells (%) [6]: 64% | Population Normal (%) [6]: 97% | Population Pyknosed Nuclei (%) [6]: 9% | Population Tubulin-Different-Phenotype (%) [6]: 14% | Total Cell Count [6]: 425 | Population Apoptotic (%) [7]: 39% | Population Fragmented Nuclei (%) [7]: 12% | Population Healthy Nuclei (%) [7]: 74% | Population Hoechst High Intensity Objects (%) [7]: 7% | Population Membrane Permeable-Phenotype (%) [7]: 0% | Population Mitochondria Different-Phenotype (%) [7]: 50% | Population Mitotic Cells (%) [7]: 60% | Population Normal (%) [7]: 92% | Population Pyknosed Nuclei (%) [7]: 12% | Population Tubulin-Different-Phenotype (%) [7]: 38% | Total Cell Count [7]: 583 | Population Apoptotic (%) [8]: 51% | Population Fragmented Nuclei (%) [8]: 6% | Population Healthy Nuclei (%) [8]: 81% | Population Hoechst High Intensity Objects (%) [8]: 3% | Population Mitochondria Different-Phenotype (%) [8]: 63% | Population Mitotic Cells (%) [8]: 48% | Population Normal (%) [8]: 96% | Population Pyknosed Nuclei (%) [8]: 11% | Population Tubulin-Different-Phenotype (%) [8]: 34% | Total Cell Count [8]: 502 | Population Apoptotic (%) [9]: 17% | Population Fragmented Nuclei (%) [9]: 13% | Population Healthy Nuclei (%) [9]: 79% | Population Hoechst High Intensity Objects (%) [9]: 2% | Population Membrane Permeable-Phenotype (%) [9]: 0% | Population Mitochondria Different-Phenotype (%) [9]: 15% | Population Mitotic Cells (%) [9]: 82% | Population Normal (%) [9]: 97% | Population Pyknosed Nuclei (%) [9]: 6% | Population Tubulin-Different-Phenotype (%) [9]: 12% | Total Cell Count [9]: 872 | Population Apoptotic (%) [10]: 38% | Population Fragmented Nuclei (%) [10]: 9% | Population Healthy Nuclei (%) [10]: 82% | Population Hoechst High Intensity Objects (%) [10]: 1% | Population Membrane Permeable-Phenotype (%) [10]: 1% | Population Mitochondria Different-Phenotype (%) [10]: 20% | Population Mitotic Cells (%) [10]: 61% | Population Normal (%) [10]: 98% | Population Pyknosed Nuclei (%) [10]: 7% | Population Tubulin-Different-Phenotype (%) [10]: 9% | Total Cell Count [10]: 657 | Population Apoptotic (%) [11]: 35% | Population Fragmented Nuclei (%) [11]: 14% | Population Healthy Nuclei (%) [11]: 76% | Population Hoechst High Intensity Objects (%) [11]: 6% | Population Membrane Permeable-Phenotype (%) [11]: 0% | Population Mitochondria Different-Phenotype (%) [11]: 41% | Population Mitotic Cells (%) [11]: 64% | Population Normal (%) [11]: 93% | Population Pyknosed Nuclei (%) [11]: 8% | Population Tubulin-Different-Phenotype (%) [11]: 23% | Total Cell Count [11]: 776 | Population Apoptotic (%) [12]: 26% | Population Fragmented Nuclei (%) [12]: 13% | Population Healthy Nuclei (%) [12]: 80% | Population Hoechst High Intensity Objects (%) [12]: 5% | Population Mitochondria Different-Phenotype (%) [12]: 37% | Population Mitotic Cells (%) [12]: 73% | Population Normal (%) [12]: 94% | Population Pyknosed Nuclei (%) [12]: 6% | Population Tubulin-Different-Phenotype (%) [12]: 20% | Total Cell Count [12]: 733
